According to ChEMBL document CHEMBL4406821, “Novel dual inhibitors targeting CDK4 and VEGFR2 synergistically suppressed cancer progression and angiogenesis” (Eur J Med Chem, 2019):
The source made the active and inactive calls. The calls are words filed in the database; no cut-off is given here.

Assays:
[1] = target: T1, Vascular endothelial growth factor receptor 2 (Homo sapiens, UniProt P35968); settings: HUVEC, 40 nM
[2] = tested on: T47D; test: Inhibition of colony formation in human T47D cells at 40 nM incubated for 5 days by crystal violet staining based light microscopy; format: functional, cell-based
How it was run: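 MDA-MB-231, T-47D, SiHa and HeLa cells seeded at 4×10^3/well and cultured with varying concentrations of drug or vehicle for 5 days. Fixed in 20% methanol, stained with 0.5% crystal violet, photographed under light microscopy. DMEM (T-47D) with 10% FBS, 37°C, 5% CO2.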

[3] = target: Tau-tubulin kinase 2 (Homo sapiens) (UniProt Q6IQ55); test: Inhibition of recombinant human TTBK2 (1 to331 residues) at 1 uM using casein as substrate incubated for 40 mins in presence of [gamma-33P]-ATP by scintillation counting method relative to control
How it was run: (§1)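 Tested at a single 1 uM in an outsourced commercial kinase-profiling panel, read as percent inhibition. Each value is the mean of two independent experiments.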

[4] = Toxicity in BALB/c mouse assessed as effect on blood parameter by measuring eosinophils content at 40 mg/kg, po administered once two days for 4 times by hematology analyzer; settings: in vivo
[5] = tested on: HeLa; test: Induction of apoptosis in human HeLa cells assessed as increase in late apoptotic cells at 20 to 40 nM incubated for 48 hrs by annexin V FITC and propidium iodide staining based flow cytometry; format: functional, cell-based
How it was run: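 Cells were treated for 48 h, stained with FITC Annexin V and PI, and analyzed by flow cytometry to count early and late apoptotic cells.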

[6] = target: Serine/threonine-protein kinase ULK3 (Homo sapiens) (UniProt Q6PHR2); test: Inhibition of recombinant human full length ULK3 at 1 uM using casein as substrate incubated for 40 mins in presence of [gamma-33P]-ATP by scintillation counting method relative to control
[7] = tested on: MDA-MB-231; test: Induction of cell cycle arrest in human MDA-MB-231 cells assessed as accumulation in G2/M phase at 20 to 40 nM incubated for 36 hrs by propidium iodide staining based flow cytometry; format: functional
How it was run: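 Cells were treated with graded concentrations for 36 h, then fixed overnight in 70% ice-cold ethanol at 4°C and resuspended in PBS. Staining used 50 µg/ml PI plus 5 µg/ml RNase at 37°C for 30 min. DNA content was analysed by FACS to give G0/G1, S and G2/M fractions.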

[8] = target: Serine/threonine-protein kinase NLK (Homo sapiens) (UniProt Q9UBE8); test: Inhibition of recombinant human NLK (121 to end residues) at 1 uM using myelin basic protein as substrate incubated for 40 mins in presence of [gamma-33P]-ATP by scintillation counting method relative to control
[9] = target: Serine/threonine-protein kinase mTOR (Homo sapiens) (UniProt P42345); test: Inhibition of recombinant human full length mTOR at 1 uM using as peptide substrate incubated for 40 mins in presence of [gamma-33P]-ATP by scintillation counting method relative to control
How it was run: (§2)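 Single-point inhibition at 1 uM measured in a commercial kinase profiling panel (KinaseProfiler); each value is the mean of two independent experiments.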

[10] = tested on: Mus musculus; test: Antiangiogenic activity in Matrigel plug angiogenic BALB/c mouse assessed as reduction in blood vessel formation at 10 to 20 mg/kg, sc measured after 10 days by Matrigel plug assay; format: functional, organism-based
How it was run: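 Balb/c mice, 5 weeks old, were injected subcutaneously with 750 µL of a 2:1 mix of growth factor-reduced Matrigel and compound (10 or 20 mg/kg) or vehicle. Plugs were harvested after 10 days and the subcutaneous vessels photographed.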

[11] = target: T1, Vascular endothelial growth factor receptor 2; test: Inhibition of VEGFR2 in HUVEC cells assessed as reduction in STAT3 phosphorylation at 20 to 40 nM incubated for 48 hrs by Western blot analysis; format: cell-based
How it was run: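 HUVECs were maintained in 1640 medium with 10% FBS. They were treated with graded concentrations for 48 h, PBS-washed and lysed in RIPA buffer. Immunoblots were probed for total and phospho VEGFR2, STAT3, Akt, Erk1 and Src, each at 1:1000. β-actin served as loading control.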

[12] = target: Serine/threonine-protein kinase Nek7 (Homo sapiens) (UniProt Q8TDX7); test: Inhibition of recombinant human NEK7 (2 to end residues) at 1 uM using FLAKSFGSPNRAYKK as substrate incubated for 40 mins in presence of [gamma-33P]-ATP by scintillation counting method relative to control
[13] = target: STE20-like serine/threonine-protein kinase (Homo sapiens) (UniProt Q9H2G2); test: Inhibition of recombinant human SLK (1 to 373 residues) at 1 uM using RLGRDKYKTLRQIRQ as substrate incubated for 40 mins in presence of [gamma-33P]-ATP by scintillation counting method relative to control
STE20-like serine/threonine-protein kinase (Homo sapiens), sequence (Q9H2G2 whole entry, looked up, the tested form may be a part): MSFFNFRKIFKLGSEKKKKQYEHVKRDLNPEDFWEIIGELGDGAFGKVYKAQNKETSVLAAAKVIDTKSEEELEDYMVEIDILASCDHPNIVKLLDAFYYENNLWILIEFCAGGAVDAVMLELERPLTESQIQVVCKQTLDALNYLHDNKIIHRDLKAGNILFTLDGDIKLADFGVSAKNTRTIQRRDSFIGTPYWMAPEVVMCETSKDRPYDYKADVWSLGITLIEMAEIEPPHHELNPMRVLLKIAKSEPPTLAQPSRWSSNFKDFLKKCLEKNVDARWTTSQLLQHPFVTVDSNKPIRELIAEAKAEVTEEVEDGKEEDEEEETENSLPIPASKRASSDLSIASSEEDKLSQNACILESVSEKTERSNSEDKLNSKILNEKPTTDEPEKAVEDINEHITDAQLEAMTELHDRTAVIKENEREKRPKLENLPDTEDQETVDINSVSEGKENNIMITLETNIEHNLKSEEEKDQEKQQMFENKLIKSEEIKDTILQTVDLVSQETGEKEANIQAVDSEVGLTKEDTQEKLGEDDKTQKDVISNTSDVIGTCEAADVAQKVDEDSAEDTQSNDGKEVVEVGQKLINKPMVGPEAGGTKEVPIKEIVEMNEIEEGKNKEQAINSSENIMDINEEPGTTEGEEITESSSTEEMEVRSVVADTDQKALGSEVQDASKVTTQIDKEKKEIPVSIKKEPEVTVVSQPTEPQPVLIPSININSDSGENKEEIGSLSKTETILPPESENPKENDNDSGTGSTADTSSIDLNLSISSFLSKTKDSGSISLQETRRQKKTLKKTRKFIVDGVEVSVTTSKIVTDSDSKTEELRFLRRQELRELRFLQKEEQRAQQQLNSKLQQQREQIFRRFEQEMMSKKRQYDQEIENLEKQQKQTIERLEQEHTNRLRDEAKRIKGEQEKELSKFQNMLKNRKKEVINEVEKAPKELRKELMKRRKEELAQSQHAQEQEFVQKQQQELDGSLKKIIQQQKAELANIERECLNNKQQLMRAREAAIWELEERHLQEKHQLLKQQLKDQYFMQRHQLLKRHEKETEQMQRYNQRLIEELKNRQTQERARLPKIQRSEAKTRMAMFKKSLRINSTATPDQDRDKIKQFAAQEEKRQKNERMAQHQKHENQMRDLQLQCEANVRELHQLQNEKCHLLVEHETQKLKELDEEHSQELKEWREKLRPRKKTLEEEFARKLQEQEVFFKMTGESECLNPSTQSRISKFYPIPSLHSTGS

[14] = Toxicity in BALB/c mouse assessed as effect on blood parameter by measuring MCV at 40 mg/kg, po administered once two days for 4 times by hematology analyzer; settings: in vivo
[15] = tested on: Mast/stem cell growth factor receptor Kit (Homo sapiens), P10721 [D816H]; test: Inhibition of recombinant human cKIT D816H mutant (544 to end residues) at 1 uM using GGMEDIYFEFMGG as substrate incubated for 40 mins in presence of [gamma-33P]-ATP by scintillation counting method relative to control
How it was run: as §1

[16] = target: G protein-coupled receptor kinase 6 (Homo sapiens) (UniProt P43250); test: Inhibition of recombinant human full length GRK6 at 1 uM using casein as substrate incubated for 40 mins in presence of [gamma-33P]-ATP by scintillation counting method relative to control
How it was run: as §1

[17] = tested on: Hepatocyte growth factor receptor (Homo sapiens), P08581 [D1246N]; test: Inhibition of recombinant human Met D1246N mutant (974 to end residues) at 1 uM using KKKGQEEEYVFIE as substrate incubated for 40 mins in presence of [gamma-33P]-ATP by scintillation counting method relative to control
[18] = tested on: Angiopoietin-1 receptor (Homo sapiens), Q02763 [Y897S]; test: Inhibition of recombinant human TIE2 Y897S mutant (771 to end residues) at 1 uM using EFPIYDFLPAKKK as substrate incubated for 40 mins in presence of [gamma-33P]-ATP by scintillation counting method relative to control
Angiopoietin-1 receptor (Homo sapiens), Q02763 [Y897S], sequence (Q02763 whole entry Y897S): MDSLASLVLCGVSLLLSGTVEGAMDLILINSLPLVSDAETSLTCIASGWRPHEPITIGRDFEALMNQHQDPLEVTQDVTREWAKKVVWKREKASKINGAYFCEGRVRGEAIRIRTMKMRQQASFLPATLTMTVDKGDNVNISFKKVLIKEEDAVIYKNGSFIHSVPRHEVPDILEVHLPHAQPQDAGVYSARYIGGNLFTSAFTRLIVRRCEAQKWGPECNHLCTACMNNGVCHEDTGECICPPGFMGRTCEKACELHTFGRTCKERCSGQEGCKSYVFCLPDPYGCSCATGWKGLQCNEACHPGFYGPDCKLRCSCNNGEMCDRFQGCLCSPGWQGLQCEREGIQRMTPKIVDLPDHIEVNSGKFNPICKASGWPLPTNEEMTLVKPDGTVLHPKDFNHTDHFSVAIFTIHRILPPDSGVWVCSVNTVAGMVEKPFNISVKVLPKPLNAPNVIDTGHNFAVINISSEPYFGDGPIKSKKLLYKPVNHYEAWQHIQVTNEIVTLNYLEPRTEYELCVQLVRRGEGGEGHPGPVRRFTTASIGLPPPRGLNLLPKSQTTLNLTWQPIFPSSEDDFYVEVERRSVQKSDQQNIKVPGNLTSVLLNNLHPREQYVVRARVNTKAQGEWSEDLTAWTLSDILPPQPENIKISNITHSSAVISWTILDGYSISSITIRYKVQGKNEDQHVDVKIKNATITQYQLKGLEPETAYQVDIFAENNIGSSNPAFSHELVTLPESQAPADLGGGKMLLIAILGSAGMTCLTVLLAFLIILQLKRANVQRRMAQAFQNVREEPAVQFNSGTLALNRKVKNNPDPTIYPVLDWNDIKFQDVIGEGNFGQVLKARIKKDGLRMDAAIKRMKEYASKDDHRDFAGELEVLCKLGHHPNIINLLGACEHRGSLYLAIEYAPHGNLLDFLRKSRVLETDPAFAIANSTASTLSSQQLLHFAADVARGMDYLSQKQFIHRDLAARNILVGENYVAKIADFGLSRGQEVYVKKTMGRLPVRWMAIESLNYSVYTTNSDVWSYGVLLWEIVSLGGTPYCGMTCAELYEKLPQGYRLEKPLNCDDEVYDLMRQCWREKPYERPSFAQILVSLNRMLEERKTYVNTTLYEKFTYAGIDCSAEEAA

[19] = target: Testis-specific serine/threonine-protein kinase 3 (Homo sapiens) (UniProt Q96PN8); test: Inhibition of recombinant human full length TSSK3 at 1 uM using AMARAASAAALARRR as substrate incubated for 40 mins in presence of [gamma-33P]-ATP by scintillation counting method relative to control
How it was run: as §2

[20] = tested on: Epidermal growth factor receptor (Homo sapiens), P00533 [T790M]; test: Inhibition of recombinant human EGFR T790M mutant (696 to end residues) at 1 uM using poly(Glu, Tyr) 4:1 as substrate incubated for 40 mins in presence of [gamma-33P]-ATP by scintillation counting method relative to control
Epidermal growth factor receptor (Homo sapiens), P00533 [T790M], sequence (P00533 whole entry T790M): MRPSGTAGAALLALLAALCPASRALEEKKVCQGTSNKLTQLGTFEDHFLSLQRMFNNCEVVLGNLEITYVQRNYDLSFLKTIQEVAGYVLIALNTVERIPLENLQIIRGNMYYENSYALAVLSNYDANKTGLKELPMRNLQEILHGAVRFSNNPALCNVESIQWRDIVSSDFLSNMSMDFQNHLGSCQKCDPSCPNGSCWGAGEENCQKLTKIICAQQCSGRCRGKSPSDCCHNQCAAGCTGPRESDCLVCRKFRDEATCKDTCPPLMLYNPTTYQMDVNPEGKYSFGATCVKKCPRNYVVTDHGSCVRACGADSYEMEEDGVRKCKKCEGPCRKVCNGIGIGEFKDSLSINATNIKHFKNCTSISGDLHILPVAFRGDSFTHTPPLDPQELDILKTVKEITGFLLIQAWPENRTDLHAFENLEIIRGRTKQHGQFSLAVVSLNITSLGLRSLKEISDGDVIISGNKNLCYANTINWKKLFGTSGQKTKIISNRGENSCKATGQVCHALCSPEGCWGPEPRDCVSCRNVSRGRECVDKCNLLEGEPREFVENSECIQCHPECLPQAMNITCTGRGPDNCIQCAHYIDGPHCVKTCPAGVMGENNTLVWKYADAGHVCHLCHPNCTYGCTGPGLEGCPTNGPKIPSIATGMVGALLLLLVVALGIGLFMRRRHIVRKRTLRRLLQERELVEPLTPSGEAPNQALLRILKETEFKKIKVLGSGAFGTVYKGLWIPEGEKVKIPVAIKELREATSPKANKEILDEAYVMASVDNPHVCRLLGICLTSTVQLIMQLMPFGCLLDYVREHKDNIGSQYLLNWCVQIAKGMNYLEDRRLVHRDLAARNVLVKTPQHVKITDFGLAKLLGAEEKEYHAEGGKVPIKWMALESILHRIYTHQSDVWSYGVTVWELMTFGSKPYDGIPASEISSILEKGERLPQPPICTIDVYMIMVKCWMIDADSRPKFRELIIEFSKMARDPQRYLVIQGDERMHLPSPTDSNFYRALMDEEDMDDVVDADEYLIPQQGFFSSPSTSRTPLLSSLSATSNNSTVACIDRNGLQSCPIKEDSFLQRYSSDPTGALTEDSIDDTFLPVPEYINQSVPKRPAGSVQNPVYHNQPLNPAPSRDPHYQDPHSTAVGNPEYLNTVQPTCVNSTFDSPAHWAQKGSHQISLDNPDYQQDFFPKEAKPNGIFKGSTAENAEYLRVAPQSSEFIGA

T1 sequence (P35968 whole entry): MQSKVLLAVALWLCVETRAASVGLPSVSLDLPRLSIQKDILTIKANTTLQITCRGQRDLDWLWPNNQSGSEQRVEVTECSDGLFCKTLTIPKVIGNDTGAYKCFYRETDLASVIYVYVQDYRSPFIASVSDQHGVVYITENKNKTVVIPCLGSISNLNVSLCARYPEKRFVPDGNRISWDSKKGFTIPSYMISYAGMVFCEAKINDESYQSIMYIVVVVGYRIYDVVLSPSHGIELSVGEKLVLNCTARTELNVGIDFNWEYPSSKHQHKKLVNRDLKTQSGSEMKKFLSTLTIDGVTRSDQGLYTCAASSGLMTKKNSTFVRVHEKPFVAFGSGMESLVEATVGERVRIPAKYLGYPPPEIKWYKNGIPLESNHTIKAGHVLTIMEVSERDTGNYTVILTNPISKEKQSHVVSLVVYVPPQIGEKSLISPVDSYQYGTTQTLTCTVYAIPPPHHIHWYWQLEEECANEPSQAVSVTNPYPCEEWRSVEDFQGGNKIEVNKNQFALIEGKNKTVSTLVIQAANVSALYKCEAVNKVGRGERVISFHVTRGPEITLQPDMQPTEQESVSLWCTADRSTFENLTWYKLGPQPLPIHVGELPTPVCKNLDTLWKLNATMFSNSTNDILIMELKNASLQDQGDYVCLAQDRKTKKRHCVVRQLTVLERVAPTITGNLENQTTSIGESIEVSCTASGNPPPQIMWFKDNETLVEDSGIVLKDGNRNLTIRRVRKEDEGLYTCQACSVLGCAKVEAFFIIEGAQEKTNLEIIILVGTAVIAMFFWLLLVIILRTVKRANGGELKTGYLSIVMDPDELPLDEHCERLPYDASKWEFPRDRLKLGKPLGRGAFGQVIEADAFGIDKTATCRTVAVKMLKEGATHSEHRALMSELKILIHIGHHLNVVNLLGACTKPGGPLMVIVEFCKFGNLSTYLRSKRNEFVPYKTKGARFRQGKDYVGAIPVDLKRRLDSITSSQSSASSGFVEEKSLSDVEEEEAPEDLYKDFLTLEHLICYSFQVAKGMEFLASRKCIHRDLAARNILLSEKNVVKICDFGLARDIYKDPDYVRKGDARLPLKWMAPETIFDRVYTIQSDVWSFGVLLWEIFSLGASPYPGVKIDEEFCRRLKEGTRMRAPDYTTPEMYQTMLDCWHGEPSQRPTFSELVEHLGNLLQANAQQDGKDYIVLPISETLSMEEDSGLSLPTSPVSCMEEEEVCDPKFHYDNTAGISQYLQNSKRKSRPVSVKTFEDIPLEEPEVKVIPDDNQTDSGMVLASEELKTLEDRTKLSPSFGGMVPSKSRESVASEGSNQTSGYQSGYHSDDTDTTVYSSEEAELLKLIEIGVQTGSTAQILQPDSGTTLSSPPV

Structure (SMILES)	inhibition [1]	inhibition [2]	inhibition [3] [%]	Activity [4]	Activity [5]	inhibition [6] [%]	Activity [7]	inhibition [8] [%]	inhibition [9] [%]	inhibition [10]	inhibition [11]	inhibition [12] [%]	inhibition [13] [%]	Activity [14]	inhibition [15] [%]	inhibition [16] [%]	inhibition [17] [%]	inhibition [18] [%]	inhibition [19] [%]	inhibition [20] [%]
COc1cc2nccc(Oc3ccc(NC(=O)C4(C(=O)Nc5ccc(F)cc5)CC4)cc3)c2cc1OC [CABOZANTINIB]	Active	Active																		
Cc1ccc(NC(=O)C2(C(=O)Nc3ccc(Nc4ncc(F)c(-c5cc(F)c6nc(C)n(C(C)C)c6c5)n4)cc3)CC2)cc1			0	Non-Toxic	Active	37	Active	44	0	Active	Active	3	90	Non-Toxic	76	0	51	51	0	55
